Screening data deposited in PubChem by The Scripps Research Institute Molecular Screening Center.
CHO parental Ca – counter-screen for OX1R antagonists: effect in parental CHO cells; inhibition, % at 5.6 µM; 330,000 compounds, 0.63% hits; parental CHO-K1, ATP-induced calcium, Fluo-8 fluorescence;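 active means inhibition above that plate's mean sample inhibition plus 3 SD, cut at about 26% in these data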;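 further: 0% = ATP-challenged DMSO wells and 100% = DMSO wells without ATP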
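material = parental CHO cells | also added = ATP as calcium-mobilizing challenge | dosing = single point at 5.6 µM | detection = intracellular calcium via Fluo-8 no-wash fluorescent dye | read-out = % inhibition | benchmarks = low control ATP plus DMSO, high control DMSO only | repeats = one well per compound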
OX1R antag-1 – OX1R (human) antagonism; OX1R-expressing cells, FRET antagonist read-out; inhibition, % at 6.6 µM; 330,000 compounds, 1.8% hits; in the data active means inhibition mostly above about 38%, no sharp cut-off; inactive means mostly below about 40%;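 further: 0% = agonist challenge alone and 100% = reference antagonist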
Target sequence (O43613 whole entry, looked up): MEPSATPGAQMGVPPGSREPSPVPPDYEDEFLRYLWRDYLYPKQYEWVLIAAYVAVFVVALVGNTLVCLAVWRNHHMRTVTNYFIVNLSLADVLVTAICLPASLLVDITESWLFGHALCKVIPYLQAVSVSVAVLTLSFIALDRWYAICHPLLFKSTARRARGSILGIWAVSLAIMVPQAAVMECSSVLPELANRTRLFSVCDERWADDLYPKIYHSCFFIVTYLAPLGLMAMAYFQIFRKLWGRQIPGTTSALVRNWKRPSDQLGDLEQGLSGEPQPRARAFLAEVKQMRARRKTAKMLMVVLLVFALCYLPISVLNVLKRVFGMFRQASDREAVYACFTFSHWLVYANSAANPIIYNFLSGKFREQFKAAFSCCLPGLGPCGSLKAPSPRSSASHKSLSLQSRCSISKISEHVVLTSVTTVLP
OX1R antag-2 – blocks the human orexin 1 receptor; CHO/OX1R cells, Fluo-8 calcium fluorescence, orexin A; inhibition, % at 5 µM; 330,000 compounds, 0.43% hits; AID 434989;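 active means inhibition above its plate's threshold, mean inhibition of all tested compounds on the plate plus 3 SD, cut at about 37% in these data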;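 further: 0% = orexin A challenge wells and 100% = SB-334867-A antagonist wells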
TAAR1 antagonist – antagonists of human TAAR1 | AID 624466 | Q96RJ0 | 360,000 compounds, 1.5% hits | inhibition, % at 3 µM | CHO RD-HGA16 TAAR1, Fluo-8 calcium fluorescence, antagonist;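 active means inhibition above a per-plate cutoff, the mean inhibition of test compounds on that plate plus 3 SD, cut at about 49% in these data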;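 further: 0% = DMSO plus EC80 beta-PEA response and 100% = DMSO alone without agonist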
Target sequence (Q96RJ0 whole entry, looked up): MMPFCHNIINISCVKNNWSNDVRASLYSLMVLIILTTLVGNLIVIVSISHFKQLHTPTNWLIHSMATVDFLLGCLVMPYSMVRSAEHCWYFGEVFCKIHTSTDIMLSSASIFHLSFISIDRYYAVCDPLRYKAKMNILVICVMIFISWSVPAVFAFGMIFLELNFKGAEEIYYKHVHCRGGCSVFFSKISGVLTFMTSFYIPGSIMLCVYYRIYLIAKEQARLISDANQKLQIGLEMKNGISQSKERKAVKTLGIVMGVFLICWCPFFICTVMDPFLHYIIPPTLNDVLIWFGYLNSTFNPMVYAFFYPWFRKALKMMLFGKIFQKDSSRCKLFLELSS
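Test system: hTAAR1-expressing CHO RD-HGA16 cells, Gα16-coupled; Probe or stimulus: EC80 β-phenethylamine stimulus; Compound dosing: single nominal final test compound concentration of 3 µM; Timing: 140 s kinetic read after compound, 140 s after agonist; Signal: Fluo-8 calcium-sensitive fluorescence; Measure: % inhibition of agonist calcium response; Controls: DMSO and EC80 PEA controls.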
TAAR1 agonist – human TAAR1 agonism. activation, % at 3 µM. Q96RJ0. AID 624467. CHO RD-HGA16 TAAR1, Fluo-8 calcium fluorescence; vehicle wells 0%, saturating PEA agonist 100%. 360,000 compounds, 0.99% hits;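 active means activation above the mean activation of all test compounds in the run plus 3 SD, cut at about 38% in these data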
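Test system: RD-HGA16 (CHO) cells co-expressing Gα16 and hTAAR1; dosing: one-point dosing at 3 µM (nominal); timing: 17-24 h seeding, 75 min 37 °C dye, 30 min RT; signal: kinetic Fluo-8 calcium fluorescence; read-out basis: % activation relative to PEA EC100 response; controls: DMSO and PEA EC100; replicates: n 1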
GPR7 antag – blocks human GPR7 receptor signaling; P48145; GPR7-expressing cells, fluorescence antagonist assay; inhibition, % at 4.4 µM; 290,000 compounds, 1.1% hits; AID 1861; in the data active means inhibition above about 16%, passing the limit was not always enough;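 further: cells stimulated with the agonist NPW; 0% = agonist with vehicle and 100% = vehicle without agonist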
OX1R HTRF conf – confirmation of human orexin 1 receptor antagonists, HTRF format; shares compounds with OX1R antag-1; OX1R-expressing cells, HTRF antagonist assay; inhibition, % at 6.6 µM; 1,800 compounds, 49% hits; AID 492964; in the data active means inhibition above about 55%;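 further: CHO cells expressing OX1R stimulated with orexin A at about EC80; 0% = agonist challenge alone and 100% = reference antagonist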
CHO-K1 HTRF – counter-screen for OX1R antagonists: effect in parental CHO-K1 cells; shares compounds with OX1R antag-1; HTRF counterscreen; inhibition, % at 6.6 µM; 1,800 compounds, 48% hits; in the data active means inhibition above about 17%;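 further: 0% = agonist challenge with vehicle and 100% = vehicle alone without agonist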
* = called active by the depositor; · = not tested or not shown. An excerpt weighted towards active compounds, which were near 4.5% of everything screened.

SMILES | CHO parental Ca | OX1R antag-1 | OX1R antag-2 | TAAR1 antagonist | TAAR1 agonist | GPR7 antag | OX1R HTRF conf | CHO-K1 HTRF
O=[N+]([O-])c1ccc(/C=N/n2cn[nH]c2=S)cc1 | -2 | 109* | -11 | -10 | 0 | -13 | 60* | 74*
O=C(CCS(=O)(=O)c1cccc2nonc12)NCCc1ccccc1 | -19 | 87* | -28 | -11 | 21 | -13 | 34 | 36*
O=C(OCC(=O)N1CCCC1)c1cc([N+](=O)[O-])ccc1Cl | -5 | 118* | -6 | -3 | 2 | 7 | 55 | 56*
CCOC(=O)c1cc2c(=O)n3ccccc3nc2n(CCOC)c1=NC(=O)c1c(-c2c(F)cccc2Cl)noc1C | -10 | 7 | -10 | -11 | 1 | -2 | · | ·
O=C(CNC(=O)c1ccc(Br)cc1)NCC(=O)OCC(=O)c1ccc([N+](=O)[O-])cc1 | -12 | 87* | -20 | -13 | 1 | -2 | 35 | 50*
O=C(N/N=C/c1cccc([N+](=O)[O-])c1)c1cnccn1 | -2 | 106* | 9 | -7 | 1 | 1 | 43 | 61*
Cc1ccc2nsnc2c1S(=O)(=O)NCc1ccncc1 | -10 | 103* | -12 | -18 | 12 | -6 | 31 | 37*
COc1ccc(-c2nnc(-c3cc4c(ccc5ccccc54)oc3=O)o2)cc1 | -14 | 62 | -22 | 7 | 1 | -8 | · | ·
COCCCn1c(=N)c(C(=O)NCC2CCCO2)cc2c(=O)n3ccccc3nc21 (stereo not drawn) | -18 | 93* | -12 | -2 | 10 | -2 | 48 | 65*
CCOC(=O)c1ccc(CNCc2ccccc2)cc1 | -8 | 80* | -28 | 4 | 6 | -1 | 27 | -2
CCCC(=O)OC[C@H]1CN(C2CCCC2)S(=O)(=O)c2c(Oc3ccc(F)cc3OC)cccc2O1 | · | · | · | -10 | 1 | · | · | ·
O=C1c2ccc(-c3ccc4c(c3)C(=O)N(CCO)C4=O)cc2C(=O)N1CCO | -5 | 174* | -9 | 24 | 8 | 0 | 66* | 82*
Cc1cc(C)nc(CCNC(=O)c2cc(COc3c(F)cccc3F)on2)n1 | -7 | 6 | -15 | -10 | 0 | -7 | · | ·
O=c1[nH]c(SCc2nc3c(cnn3-c3ccccc3)c(=O)[nH]2)nc2ccccc12 | · | · | · | 4 | 7 | -5 | · | ·
O=C(C(Cl)Cl)N1CCN(Cc2ccc3c(c2)OCO3)CC1 | 0 | -9 | -15 | 0 | 2 | -15 | · | ·
CC1(C)CC(NS(=O)(=O)c2ccc(F)cc2)CC(C)(C)N1 | -8 | 86* | -2 | -19 | 0 | -2 | 20 | -2
O=C(CCNS(=O)(=O)c1cccc2nsnc12)NC1CCN(Cc2ccccc2)CC1 | -24 | 78* | -26 | -17 | 0 | -10 | 36 | 53*
COC(=O)C1=C(C)N(Cc2cccc(C(F)(F)F)c2)C(=NCc2cc(OC)c(OC)c(OC)c2)NC1c1cccc(C(F)(F)F)c1 (stereo not drawn) | · | · | · | -5 | 4 | · | · | ·
CCOC(=O)C1=CCC(c2ccccc2)N(S(C)(=O)=O)C1 (stereo not drawn) | · | · | · | -9 | 4 | · | · | ·
CCN1CCN(c2ccc([N+](=O)[O-])cc2S(=O)(=O)N2CCOCC2)CC1 | -11 | 145* | -9 | -25 | 4 | -6 | 36 | 44*
COc1cccc(NC(=O)CN(C)C(=O)C2CCN(C(=O)c3ccccc3C)CC2)c1 | -1 | 7 | -1 | -1 | 0 | · | · | ·
Cn1c(=O)n(C)c2cc(/C=C3/SC(=O)N(CC(=O)N4CCOCC4)C3=O)ccc21 | -4 | 83* | -6 | -2 | 0 | -3 | 53 | 54*
COc1ccc(N=Nc2nc(-c3ccccc3)c(-c3ccccc3)[nH]2)cc1 | -18 | 19 | -20 | 36 | -2 | -7 | · | ·
CC(=O)NC1=C(Nc2ccc(N(C)C)cc2)C(=O)c2ccccc2C1=O | -10 | 120* | -13 | 0 | 3 | -14 | 66* | 92*
CCN(CC(=O)Nc1sc2c(c1C#N)CCCC2)Cc1nc2ccccc2c(=O)[nH]1 | -14 | 83* | 24 | 28 | 5 | -11 | 58* | 0
SMILES | CHO parental Ca | OX1R antag-1 | OX1R antag-2 | TAAR1 antagonist | TAAR1 agonist | GPR7 antag | OX1R HTRF conf | CHO-K1 HTRF
Clc1ccccc1Nc1nc(-c2cccnc2)cs1 | -5 | 84* | -24 | 2 | -4 | 3 | 77* | 9
COc1ccc(-n2nc([N+](=O)[O-])c(=NCCCN3CCCC3=O)n2O)cc1 | -5 | 154* | 0 | -2 | 1 | -13 | 51 | 88*
COc1cccc(NC(=O)C2CCN(C(=O)[C@@H]3Cc4ccccc4CN3)CC2)c1 | 15 | -5 | -9 | 8 | 1 | -10 | · | ·
CCc1nnc(N/N=C/c2ccccc2Cl)n1N | 4 | 96* | -6 | 6 | 0 | -10 | 19 | 13
CC(=O)Nc1ccc(S(=O)(=O)N(CC(=O)NCC2CCCO2)Cc2ccccc2Cl)cc1 (stereo not drawn) | · | · | · | 21 | 6 | · | · | ·
COc1ccc(CC(N)c2csc(Nc3ccc(C(C)=O)cc3)n2)cc1 (stereo not drawn) | · | · | · | -4 | 19 | · | · | ·
COc1ccc(N=Cc2ccccc2O)cc1 | · | · | · | -8 | 1 | · | · | ·
CCOc1cc(/C=C2/NC(=O)NC2=O)cc([N+](=O)[O-])c1O | 6 | 80* | 4 | 3 | 6 | -17 | 49 | 74*
CC1(C)CC(NC(=S)NCc2ccc3c(c2)OCO3)CC(C)(C)N1 | -15 | 5 | -18 | · | · | -13 | · | ·
O=C(CCNS(=O)(=O)c1cccc2nsnc12)NCc1ccco1 | 0 | 122* | -41 | 5 | 5 | -6 | 35 | 39*
C=CS(=O)(=O)N[C@@H](CSSC[C@H](NS(=O)(=O)C=C)C(=O)OC)C(=O)OC | · | · | · | -11 | 1 | · | · | ·
COc1cc(SC)ccc1C(=O)Nc1ccc2ncccc2c1 | -23 | 90* | -1 | 9 | 2 | -3 | 86* | 14
COc1ccc(C(=O)Nc2ccc3ccccc3n2)cc1OC | -17 | 77* | -2 | 3 | 10 | -1 | 78* | 1
Cc1cc(SCC(=O)N/N=C/c2ccc(O)c(O)c2)nc2ccccc12 | -4 | 17 | -4 | 8 | 9 | -1 | · | ·
CSCCC(NS(=O)(=O)c1ccc(Cl)cc1)C(=O)OCC(=O)N(C(C)C)C(C)C (stereo not drawn) | -14 | 25 | -20 | 6 | 13 | 0 | · | ·
NC1(C(=O)O)CSSC1 | · | · | · | 4 | 1 | · | · | ·
